Data from ChEMBL document CHEMBL5058577, “EUbOPEN Chemogenomics Library 2 (Multiplex)” (2022).

Test system: Fibroblast
Assay: Multiplex assay against human fibroblast
Type: toxicity, cell-based
Outline: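 With compound added, live cells were imaged on a CQ1 microscope at 37°C and 5% CO2; staining with Hoechst33342, BioTracker Green Microtubule Cytoskeleton Dye, MitoTracker Red and Annexin V Alexa Fluor 680 had been done at seeding. The CellPathfinder machine-learning gating scheme split cells into Hoechst high-intensity objects or normal cells, normal cells into healthy, pyknosed or fragmented nuclei, and pyknosed cells into mitotic or apoptotic. The tubulin, mitochondrial-mass and membrane-permeability phenotypes are per cents of healthy-nucleus cells.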

[1] = 12 h, 1 µM, compound concentration 1 uM, replicate 1
[2] = 12 h, 1 µM, compound concentration 1 uM, replicate 2
[3] = 12 h, 10 µM, compound concentration 10 uM, replicate 1
[4] = 12 h, 10 µM, compound concentration 10 uM, replicate 2
[5] = 24 h, 1 µM, compound concentration 1 uM, replicate 1
[6] = 24 h, 1 µM, compound concentration 1 uM, replicate 2
[7] = 24 h, 10 µM, compound concentration 10 uM, replicate 1
[8] = 24 h, 10 µM, compound concentration 10 uM, replicate 2
[9] = 48 h, 1 µM, compound concentration 1 uM, replicate 1
[10] = 48 h, 1 µM, compound concentration 1 uM, replicate 2
[11] = 48 h, 10 µM, compound concentration 10 uM, replicate 1
[12] = 48 h, 10 µM, compound concentration 10 uM, replicate 2

Structure (SMILES): CCc1cc2cc(NS(=O)(=O)c3ccc(C#N)cc3)ccc2n(CC)c1=O
- Population Apoptotic (%) [1]: 42%
- Population Fragmented Nuclei (%) [1]: 16%
- Population Healthy Nuclei (%) [1]: 64%
- Population Hoechst High Intensity Objects (%) [1]: 1%
- Population Membrane Permeable-Phenotype (%) [1]: 1%
- Population Mitochondria Different-Phenotype (%) [1]: 3%
- Population Mitotic Cells (%) [1]: 57%
- Population Normal (%) [1]: 98%
- Population Pyknosed Nuclei (%) [1]: 18%
- Population Tubulin-Different-Phenotype (%) [1]: 24%
- Total Cell Count [1]: 157
- Population Fragmented Nuclei (%) [2]: 27%
- Population Healthy Nuclei (%) [2]: 40%
- Population Hoechst High Intensity Objects (%) [2]: 6%
- Population Membrane Permeable-Phenotype (%) [2]: 9%
- Population Mitochondria Different-Phenotype (%) [2]: 7%
- Population Normal (%) [2]: 93%
- Population Pyknosed Nuclei (%) [2]: 32%
- Population Tubulin-Different-Phenotype (%) [2]: 39%
- Total Cell Count [2]: 173
- Population Apoptotic (%) [3]: 42%
- Population Fragmented Nuclei (%) [3]: 18%
- Population Healthy Nuclei (%) [3]: 54%
- Population Hoechst High Intensity Objects (%) [3]: 1%
- Population Membrane Permeable-Phenotype (%) [3]: 1%
- Population Mitochondria Different-Phenotype (%) [3]: 5%
- Population Mitotic Cells (%) [3]: 57%
- Population Normal (%) [3]: 98%
- Population Pyknosed Nuclei (%) [3]: 26%
- Population Tubulin-Different-Phenotype (%) [3]: 65%
- Total Cell Count [3]: 133
- Population Apoptotic (%) [4]: 18%
- Population Fragmented Nuclei (%) [4]: 19%
- Population Healthy Nuclei (%) [4]: 43%
- Population Hoechst High Intensity Objects (%) [4]: 5%
- Population Membrane Permeable-Phenotype (%) [4]: 12%
- Population Mitochondria Different-Phenotype (%) [4]: 6%
- Population Mitotic Cells (%) [4]: 81%
- Population Normal (%) [4]: 94%
- Population Pyknosed Nuclei (%) [4]: 37%
- Population Tubulin-Different-Phenotype (%) [4]: 74%
- Total Cell Count [4]: 153
- Population Apoptotic (%) [5]: 53%
- Population Fragmented Nuclei (%) [5]: 19%
- Population Healthy Nuclei (%) [5]: 63%
- Population Hoechst High Intensity Objects (%) [5]: 5%
- Population Membrane Permeable-Phenotype (%) [5]: 1%
- Population Mitochondria Different-Phenotype (%) [5]: 4%
- Population Mitotic Cells (%) [5]: 46%
- Population Normal (%) [5]: 94%
- Population Pyknosed Nuclei (%) [5]: 17%
- Population Tubulin-Different-Phenotype (%) [5]: 26%
- Total Cell Count [5]: 157
- Population Apoptotic (%) [6]: 43%
- Population Fragmented Nuclei (%) [6]: 26%
- Population Healthy Nuclei (%) [6]: 48%
- Population Hoechst High Intensity Objects (%) [6]: 6%
- Population Membrane Permeable-Phenotype (%) [6]: 9%
- Population Mitochondria Different-Phenotype (%) [6]: 8%
- Population Mitotic Cells (%) [6]: 56%
- Population Normal (%) [6]: 93%
- Population Pyknosed Nuclei (%) [6]: 25%
- Population Tubulin-Different-Phenotype (%) [6]: 51%
- Total Cell Count [6]: 164
- Population Apoptotic (%) [7]: 50%
- Population Fragmented Nuclei (%) [7]: 19%
- Population Healthy Nuclei (%) [7]: 58%
- Population Hoechst High Intensity Objects (%) [7]: 2%
- Population Membrane Permeable-Phenotype (%) [7]: 1%
- Population Mitochondria Different-Phenotype (%) [7]: 6%
- Population Mitotic Cells (%) [7]: 50%
- Population Normal (%) [7]: 97%
- Population Pyknosed Nuclei (%) [7]: 22%
- Population Tubulin-Different-Phenotype (%) [7]: 59%
- Total Cell Count [7]: 130
- Population Apoptotic (%) [8]: 32%
- Population Fragmented Nuclei (%) [8]: 22%
- Population Healthy Nuclei (%) [8]: 38%
- Population Hoechst High Intensity Objects (%) [8]: 9%
- Population Membrane Permeable-Phenotype (%) [8]: 6%
- Population Mitochondria Different-Phenotype (%) [8]: 12%
- Population Mitotic Cells (%) [8]: 67%
- Population Normal (%) [8]: 90%
- Population Pyknosed Nuclei (%) [8]: 39%
- Population Tubulin-Different-Phenotype (%) [8]: 72%
- Total Cell Count [8]: 145
- Population Apoptotic (%) [9]: 52%
- Population Fragmented Nuclei (%) [9]: 24%
- Population Healthy Nuclei (%) [9]: 59%
- Population Hoechst High Intensity Objects (%) [9]: 3%
- Population Membrane Permeable-Phenotype (%) [9]: 0%
- Population Mitochondria Different-Phenotype (%) [9]: 4%
- Population Mitotic Cells (%) [9]: 47%
- Population Normal (%) [9]: 96%
- Population Pyknosed Nuclei (%) [9]: 15%
- Population Tubulin-Different-Phenotype (%) [9]: 27%
- Total Cell Count [9]: 150
- Population Apoptotic (%) [10]: 37%
- Population Fragmented Nuclei (%) [10]: 33%
- Population Healthy Nuclei (%) [10]: 50%
- Population Hoechst High Intensity Objects (%) [10]: 5%
- Population Membrane Permeable-Phenotype (%) [10]: 12%
- Population Mitochondria Different-Phenotype (%) [10]: 8%
- Population Mitotic Cells (%) [10]: 62%
- Population Normal (%) [10]: 94%
- Population Pyknosed Nuclei (%) [10]: 16%
- Population Tubulin-Different-Phenotype (%) [10]: 60%
- Total Cell Count [10]: 156
- Population Apoptotic (%) [11]: 60%
- Population Fragmented Nuclei (%) [11]: 17%
- Population Healthy Nuclei (%) [11]: 62%
- Population Hoechst High Intensity Objects (%) [11]: 1%
- Population Membrane Permeable-Phenotype (%) [11]: 1%
- Population Mitochondria Different-Phenotype (%) [11]: 12%
- Population Mitotic Cells (%) [11]: 40%
- Population Normal (%) [11]: 98%
- Population Pyknosed Nuclei (%) [11]: 19%
- Population Tubulin-Different-Phenotype (%) [11]: 61%
- Total Cell Count [11]: 129
- Population Fragmented Nuclei (%) [12]: 30%
- Population Healthy Nuclei (%) [12]: 48%
- Population Hoechst High Intensity Objects (%) [12]: 7%
- Population Membrane Permeable-Phenotype (%) [12]: 18%
- Population Mitochondria Different-Phenotype (%) [12]: 7%
- Population Mitotic Cells (%) [12]: 39%
- Population Normal (%) [12]: 92%
- Population Pyknosed Nuclei (%) [12]: 20%
- Population Tubulin-Different-Phenotype (%) [12]: 69%
- Total Cell Count [12]: 145
